High-throughput results (PubChem)
A selection: hits, their analogues and other compounds. The true share with any hit is near 2.4%.
NPY-Y1 PAM-ag: human NPY-Y1 potentiation or agonism, primary screen; P25929; NPY-Y1 expressing cells, potentiator/agonist activation; activation, % at 3.6 µM; 0.37% of 220,000 active; AID 1304; in the data active = activation above about 33%, passing the limit was not always enough;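 also: cells stimulated with NPY at EC10 then isoproterenol at EC100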
S1P4 antag: blocks the human S1P4 receptor; inhibition, % at 4.98 µM; 0.26% of 220,000 active; O95977; S1P4-expressing cells, antagonist mode, reporter read-out; AID 1510; in the data active = inhibition above about 29%
Target sequence (O95977 whole entry, looked up): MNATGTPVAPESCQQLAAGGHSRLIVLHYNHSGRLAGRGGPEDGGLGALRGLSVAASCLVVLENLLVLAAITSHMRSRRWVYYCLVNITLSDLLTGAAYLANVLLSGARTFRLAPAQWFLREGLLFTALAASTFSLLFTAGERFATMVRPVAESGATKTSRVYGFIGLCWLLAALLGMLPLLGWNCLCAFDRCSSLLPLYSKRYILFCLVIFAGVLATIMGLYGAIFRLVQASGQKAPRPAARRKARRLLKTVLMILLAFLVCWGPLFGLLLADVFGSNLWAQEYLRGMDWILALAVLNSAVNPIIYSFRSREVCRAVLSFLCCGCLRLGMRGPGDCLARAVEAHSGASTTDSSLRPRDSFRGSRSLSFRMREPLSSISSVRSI
NPY-Y2 PAM-ag: potentiates or activates human NPY-Y2 receptor; P49146; cells expressing NPY-Y2, potentiator/agonist read-out; activation, % at 3.6 µM; 0.45% of 220,000 active; in the data active = activation above about 27%;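 also: cells stimulated with NPY near EC25 plus isoproterenol at EC100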
S1P4 ag: agonists of human S1P4 receptor; O95977; S1P4-expressing cell line, agonist reporter assay; activation, % at 4.98 µM; 0.35% of 220,000 active; in the data active = activation above about 11%
NPY Y2 blocker: NPY-Y2 (human) receptor antagonism. NPY-Y2 expressing cells, antagonist mode. 0.99% of 140,000 active. P49146. AID 793. inhibition, % at 2.7 µM; in the data active = inhibition above about 17%
NPY-Y1 antag: blocks the human neuropeptide Y Y1 receptor | 1% of 200,000 active | inhibition, % at 3.6 µM | HEK293-CNG Y1 cells, membrane potential fluorescence; NPY at EC95, then isoproterenol;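 active = inhibition above the campaign mean inhibition of all tested compounds plus 3 SD, cut at about 20% in these data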
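Material: HEK293 cells with Y1 receptor plus CNG channel; times: compound incubation 1 h at room temperature, readout 45 min post-stimulation; signal: fluorescence, membrane potential probe; read-out basis: fluorescence ratio normalized to % inhibition between controls; benchmarks: full-block control isoproterenol-only wells, zero-block control NPY plus isoproterenol wells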
Numbers stand for hits; - = inactive; . = no result shown.

SMILES	NPY-Y1 PAM-ag	S1P4 antag	NPY-Y2 PAM-ag	S1P4 ag	NPY Y2 blocker	NPY-Y1 antag
O=C(NC1=C(Nc2ccc(Cl)cc2)C(=O)c2ccccc2C1=O)c1ccccc1	-	-	-	-	-	-
CCN(CC)CC(O)COc1ccccc1C(=O)CCc1ccccc1 (configuration not stated)	51	-	39	-	-	-
Cn1c(SCC(=O)c2ccccc2)nnc1-c1cccs1	-	-	-	-	.	.
CCOC(=O)C(C)(C)N(Cc1ccc(Cl)cc1)S(=O)(=O)c1ccc(Cl)c([N+](=O)[O-])c1	64.8	-	66.4	-	-	-
O=C(Nc1cc(S(=O)(=O)N2CCCCC2)ccc1N1CCCCC1)C1CC1	-	-	-	-	.	.
CCN(CC)S(=O)(=O)c1cccc(-n2c(O)c(C=Nc3ccccc3C(=O)O)c3ccccc3c2=O)c1	48	-	74	-	.	.
COc1ccc(O[C@H]2C=C[C@@H](c3ccccc3)O[C@@H]2COC(=O)CC/C(C)=N/OC[C@@H](O)COCc2ccco2)cc1	-	-	-	-	-	-
Cc1ccccc1OCC(O)CN(Cc1ccccc1O)C1CCCCC1 (configuration not stated)	-	-	-	-	.	20.3
S=C(N/N=C/c1ccc2c(c1)OCO2)NC1CC2CCC1C2 (configuration not stated)	-	-	-	-	.	.
O=C(COc1ccccc1)Nc1ccccc1N1CCN(c2ccc(F)cc2)CC1	-	-	-	-	-	-
OC(CNCCc1ccc(C(F)(F)F)cc1)COc1cccc2ccccc12 (configuration not stated)	60	-	46	-	-	-
CCOc1ccc2c(c1)sc(N)[n+]2Cc1cc(C)cc2cccnc12	-	-	-	-	42	52
CCCCN(CC)C(=O)c1ccc(Cl)cc1	-	-	-	-	.	-
COc1ccc(Nc2nc(N3CCCC3)nc3ccccc23)c(OC)c1	-	-	-	-	20.9	27.2
O=C(NC(=S)N1CCN(c2ccccn2)CC1)c1ccco1	-	-	-	-	.	-
Cc1ccccc1NC(=S)N(Cc1ccccc1)Cc1cccs1	-	-	-	-	.	21.7
O=C1c2ccccc2C(=O)N1Nc1ccccc1	-	-	-	-	-	-
COc1ccc(C2=CC(=O)C=CC2=O)cc1	-	-	-	-	.	.
O=C1C=CC(=O)N1CCCCCCN1C(=O)C=CC1=O	-	79	-	-	-	-
CCOC(=O)c1[nH]c2cc3c(cc2c1NC(=O)CN1CCN(CCO)CC1)OCO3	-	-	-	-	.	.
COc1ccc(Cn2c(SCc3ccc(C)cc3)nc3cc(OC)c(OC)cc3c2=N)cc1Cl	-	-	-	-	25	34
CC1CCN(c2nc(-c3ccncc3)nc3ccccc23)CC1	-	-	-	-	30	31
COc1ccc(Nc2ncnc3ccccc23)c(OC)c1	-	-	-	-	-	-
CC(Nc1nc(N2CCCCC2)nc2ccccc12)c1ccccc1 (configuration not stated)	-	-	-	-	44.7	46.5
O=C(c1cc(F)ccc1F)C1CCCN(Cc2cccn2-c2ccccn2)C1 (configuration not stated)	-	-	-	-	.	.
SMILES	NPY-Y1 PAM-ag	S1P4 antag	NPY-Y2 PAM-ag	S1P4 ag	NPY Y2 blocker	NPY-Y1 antag
CCN(CC)S(=O)(=O)c1cccc(-c2nnc(SCCOc3ccccc3C)o2)c1	-	-	-	-	26	20
N#Cc1nc(-c2ccco2)oc1N1CCN(c2ccccc2)CC1	-	-	-	-	-	26
CN1N=C2c3ccccc3CCC2C1c1ccc(Cl)cc1 (configuration not stated)	-	-	-	-	.	.
Cc1ccc(S(=O)(=O)Nc2ccc(Br)cc2/C=N/n2cnnc2)cc1	49	-	47	-	-	-
CC(=O)OCCNc1cc(N2CCN(C)CC2)c2noc3c2c1C(=O)c1ccccc1-3	49	-	33	-	-	-
Cc1ccc([N+](=O)[O-])c(OCC(O)CNC(C)(C)C)c1 (configuration not stated)	113	-	105	-	.	.
CCNS(=O)(=O)c1ccc(NC(=O)c2ccc(Cn3cc(Br)cn3)o2)cc1	-	-	-	-	-	-
CC1=CS(=O)(=O)CC1SC(=S)N(C)C1CCS(=O)(=O)C1 (configuration not stated)	-	-	-	-	.	-
Cn1c(=N)n(CC(O)c2cccc3ccccc23)c2ccccc21 (configuration not stated)	-	-	-	-	24.4	33.8
CC(C)Nc1ccc(Nc2ccnc3cc4ccccc4cc23)cc1	80.8	-	75.1	-	.	.
COc1ccc(C(=O)C2CCCN(Cc3ccc(Sc4nncn4C)o3)C2)cc1F (configuration not stated)	-	-	-	-	.	-
CC(C)(C)c1ccc(CN(Cc2ccccc2)C(c2ccccn2)c2nnnn2C(C)(C)C)cc1 (configuration not stated)	-	-	-	-	-	-
CCOc1ccccc1CN1CCN(Cc2[nH]c3ccccc3c2C)CC1CCO (configuration not stated)	-	-	-	-	.	21
CCCCn1c(SCC(N)=O)nc2ccc(N3CCOCC3)cc2c1=O	-	-	-	-	-	-
COc1ccc(C(=O)Nc2ccc(Cl)cc2C(=O)NCc2ccco2)cc1	-	-	-	-	19	25
O=C(CCc1ccccc1)Nc1c(F)c(F)c(F)c(F)c1F	-	-	-	-	-	33.2
COc1ccc(OC)c(C(c2nnnn2C2CCCC2)N2CCc3ccccc3C2)c1 (configuration not stated)	-	-	-	-	18	21
CCOC(=O)Cn1c(=O)oc2cc(S(=O)(=O)Nc3c(C)cc(C)cc3C)ccc21	38	-	-	-	-	-
Cc1ccc(S(=O)(=O)N/N=C/c2cc(Br)ccc2O)cc1	-	-	-	-	.	.
Cc1ccc(CS(=O)(=O)c2ccc(C(=O)N3CCN(c4ccccn4)CC3)cc2[N+](=O)[O-])cc1	-	-	-	-	.	20
CC(C)CCOC(=O)/C(=C/c1ccco1)NC(=O)/C=C/c1ccccc1	-	-	-	-	18	21
Cc1nnc(SCC(=O)Nc2ccc3c(c2)OCO3)n(N)c1=O	-	-	-	-	.	-
Cc1ccc(S(C)(=O)=N/C=C2\C(=O)c3sccc3N(C)S2(=O)=O)cc1 (configuration not stated)	-	-	-	-	.	.
Cc1ccc2c(CSc3nc4ccccc4c(=O)n3CCCO)cc(=O)oc2c1C	-	-	-	-	28	31
Cc1cccc(C)c1NC(=O)CN(C)CC(=O)Nc1ccccc1Oc1ccccc1	-	-	-	-	.	21
Clc1ccc(-c2cc(COc3ccccc3)on2)cc1	-	-	-	-	.	-
CCc1cccc(NC(=S)N(CCOC)C(C)c2ccco2)c1 (configuration not stated)	-	-	-	-	.	.
Cc1ccc(NS(=O)(=O)c2cc(OCC(N)=O)c(C)cc2Cl)cc1C	-	-	-	-	-	-
